Test [1] concerns T1, Vitamin D3 receptor (Homo sapiens), P11473 [R274L].
T1 sequence (whole entry): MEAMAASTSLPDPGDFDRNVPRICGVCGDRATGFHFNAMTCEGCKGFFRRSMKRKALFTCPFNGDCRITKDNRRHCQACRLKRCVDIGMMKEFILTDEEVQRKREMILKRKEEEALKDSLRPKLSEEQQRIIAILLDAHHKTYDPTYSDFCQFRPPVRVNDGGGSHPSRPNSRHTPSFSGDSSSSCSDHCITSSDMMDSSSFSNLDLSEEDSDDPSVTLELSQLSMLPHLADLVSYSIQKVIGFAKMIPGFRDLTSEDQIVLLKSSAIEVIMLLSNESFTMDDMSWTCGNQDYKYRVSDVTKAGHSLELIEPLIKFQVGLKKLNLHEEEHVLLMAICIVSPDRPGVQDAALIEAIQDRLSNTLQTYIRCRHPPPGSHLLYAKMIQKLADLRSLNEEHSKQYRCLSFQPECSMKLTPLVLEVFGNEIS
In words: Agonist activity at human full length VDR R274L mutant expressed in COS7 cells after 24 rs by luciferase reporter gene assay. Format: cell-based. The settings on record: COS-7. Summed up: (§1)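 COS-7 cells grown in DMEM with 5% FCS, seeded at 2 × 10^4 per well. After 24 h, lipofected with mutant full-length hVDR expression plasmid, SPPx3-TK-Luc reporter (three mouse osteopontin VDRE copies) and sea pansy luciferase internal control. Medium changed after 4 h to 5% charcoal-treated FCS. Next day, ligand or ethanol vehicle added for 24 h. Lysate firefly luciferase normalized to the internal control. Triplicate.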
A general note: A reporter such as luciferase makes a cellular process visible.

Test [2] concerns the target T2, Vitamin D3 receptor (Homo sapiens) (UniProt P11473).
T2 sequence (whole entry): T1 sequence (whole entry) with L274R
In words: Agonist activity at human full length VDR W282R mutant expressed in COS7 cells after 24 rs by luciferase reporter gene assay. Type of test: cell-based. Conditions: COS-7. Put shortly: as §1

For test [3], the system named is T1, Vitamin D3 receptor (Homo sapiens), P11473 [R274L]. The test can be described thus: Transactivation of human full length VDR R274L mutant expressed in COS7 cells after 24 rs by luciferase reporter gene assay relative to 1,25(OH)2D3. Format: cell-based. Conditions: COS-7. Put shortly: as §1
The target in test [4] is T3, Vitamin D3 receptor (Rattus norvegicus) (UniProt P13053).
T3 sequence (whole entry): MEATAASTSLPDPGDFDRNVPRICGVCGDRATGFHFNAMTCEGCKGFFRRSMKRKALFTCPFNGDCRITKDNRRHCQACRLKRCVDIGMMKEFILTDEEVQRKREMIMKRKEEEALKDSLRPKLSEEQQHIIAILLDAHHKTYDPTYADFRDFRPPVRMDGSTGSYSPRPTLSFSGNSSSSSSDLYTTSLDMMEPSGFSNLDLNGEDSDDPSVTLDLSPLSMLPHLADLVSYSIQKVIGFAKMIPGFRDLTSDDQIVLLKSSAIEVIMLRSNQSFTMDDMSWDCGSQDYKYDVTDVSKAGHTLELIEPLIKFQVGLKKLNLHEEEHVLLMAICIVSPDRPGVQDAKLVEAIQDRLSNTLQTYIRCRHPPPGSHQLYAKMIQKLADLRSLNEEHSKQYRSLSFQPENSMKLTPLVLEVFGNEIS
Conditions: 5 mM.

Test [5] relates to T4, Vitamin D3 receptor (Rattus norvegicus), P13053 [W282R].
T4 sequence (whole entry): T3 sequence (whole entry) with W282R
The settings on record: 5 mM.

In test [6] the test system is T5, Vitamin D3 receptor (Rattus norvegicus), P13053 [R270L].
T5 sequence (whole entry): T3 sequence (whole entry) with R270L
The settings on record: 5 mM.

Where a chain is given by its changes, count along the chain named. Where “and” joins values, the source holds several entries; their conditions need not be identical. Equal entries are not always repeated. Calls of active or inactive are those of the source. The rule behind the calls is not given here.

Turning to `C[C@H](CCCC(C)(C)O)[C@H]1CC[C@H]2/C(=C/C=C3/C[C@@H](O)[C@@](C)(O)[C@H](OCCCCO)C3)CCC[C@]12C`, in test [1], the outcome was inactive.
As to `C[C@H](CCCC(C)(C)O)[C@H]1CC[C@H]2/C(=C/C=C3/C[C@@H](O)[C@@](C)(O)[C@H](OCCO)C3)CCC[C@]12C`, in test [1], the outcome was inactive.
Turning to `C[C@H](CCCC(C)(C)O)[C@H]1CC[C@H]2/C(=C/C=C3/C[C@@H](O)C[C@H](OCCO)C3)CCC[C@]12C`, in test [1], the result was Active.
Regarding `C[C@H](CCCC(C)(C)O)[C@H]1CC[C@H]2/C(=C/C=C3/C[C@@H](O)C[C@H](OCCCCO)C3)CCC[C@]12C`, the outcome in test [1] was Active.
For `C=CC[C@@H]1CC[C@]2(C)[C@@H]([C@H](C)CCCC(C)(C)O)CC[C@H]2/C1=C/C=C1C[C@@H](O)C(=CCO)[C@H](O)C1`, in test [2], the outcome was inactive.
On to `CCC(O)(CC)CS[C@@H](C)C1=CC[C@H]2/C(=C/C=C3C[C@@H](O)C(=CCO)[C@H](O)C3)CCC[C@]12C`, for which the fold change (FC) in test [3] was 130 and 46.
`C[C@H](CCCC(C)(C)O)[C@H]1CC[C@H]2/C(=C/C=C3/C[C@@H](O)[C@@](C)(O)[C@H](OCCCO)C3)CCC[C@]12C`: the result in test [1] was inactive.
One may read the ΔTm as the change in melting temperature against a reference sample. Take `C=C1/C(=C\C=C2/CCC[C@]3(C)[C@@H]([C@H](C)CCCC(C)(C)O)CC[C@@H]23)C[C@@H](O)C[C@@H]1O`: the ΔTm stood at 8.4 °C in test [4], 0.1 °C in test [5] and 2.5 °C in test [6].
For `CCCC[C@@H]1CC[C@]2(C)[C@@H]([C@H](C)CCCC(C)(C)O)CC[C@H]2/C1=C/C=C1C[C@@H](O)C[C@H](O)C1`, in test [2], the outcome was inactive.
Take `C[C@H](CCCC(C)(C)O)[C@H]1CC[C@H]2/C(=C/C=C3C[C@@H](O)C(=CCO)[C@H](O)C3)[C@H](CCCO)CC[C@]12C`: the outcome in test [2] was inactive.

These data come from ChEMBL document CHEMBL2424653, “Crystal structures of hereditary vitamin D-resistant rickets-associated vitamin D receptor mutants R270L and W282R bound to 1,25-dihydroxyvitamin D3 and synthetic ligands” (J Med Chem, 2013).
